AHR activator: activates the human aryl hydrocarbon receptor | AHR-responsive luciferase reporter cells, luminescence | activation, % at 5 µM | 2.5% of 320,000 active | AID 2796; in the data active means activation above about 47%
Tb MetRS inh: Trypanosoma brucei MetRS inhibition; AID 624268; inhibition, % at 11.9 µM; purified T. brucei MetRS, ATP depletion, Kinase-Glo luminescence; 0.4% of 360,000 active;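 active means inhibition above a per-plate cutoff of the control wells' mean inhibition plus 3 SD, cut at about 5.5% in these data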
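Dosing: 11.9 µM compound single dose, 0.9% DMSO; Assay system: purified T. brucei MetRS enzyme; Measured by: Kinase-Glo luciferase luminescence reporting remaining unconsumed ATP; Schedule: 15 min plus 2 h at 25 °C.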
AI-2 QS modul: Vibrio harveyi AI-2 quorum sensing modulation; Vibrio harveyi JMH597 AI-2 luminescence/OD600 ratio, 9 h; stronger effect = lower value; strain lacks LuxN and CqsS sensors; 0 = neutral-control median; 0.4% of 300,000 active; AID 2094; activity change, % at 7.5 µM; in the data active means activity change below about -75%, passing the limit was not always enough; inconclusive means no clear call, values can overlap the other calls;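 further: luminescence divided by OD600 gain over 9 h not by final OD600 alone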
MsrA inh: inhibitors of bovine MsrA. 0.75% of 360,000 active. inhibition, % at 15.5 µM. purified bovine MsrA, absorbance read-out; in the data active means inhibition above about 4.5%
MsrA act: activates bovine MsrA enzyme; activation, % at 10.6 µM; purified bovine MsrA, absorbance read-out; AID 602163; 0.3% of 360,000 active; in the data active means activation above about 7.5%
m5-HT2A agonist: mouse HTR2A agonism via beta-arrestin recruitment. CHO-K1 mHTR2A beta-arrestin complementation, luminescence; percent of 30 µM serotonin response. activation, % at 7.6 µM. 0.66% of 360,000 active. AID 624169;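 active means activation above a run cutoff, the mean activation of all tested compounds plus 3 SD, cut at about 14% in these data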
Target sequence (P35363 whole entry, looked up): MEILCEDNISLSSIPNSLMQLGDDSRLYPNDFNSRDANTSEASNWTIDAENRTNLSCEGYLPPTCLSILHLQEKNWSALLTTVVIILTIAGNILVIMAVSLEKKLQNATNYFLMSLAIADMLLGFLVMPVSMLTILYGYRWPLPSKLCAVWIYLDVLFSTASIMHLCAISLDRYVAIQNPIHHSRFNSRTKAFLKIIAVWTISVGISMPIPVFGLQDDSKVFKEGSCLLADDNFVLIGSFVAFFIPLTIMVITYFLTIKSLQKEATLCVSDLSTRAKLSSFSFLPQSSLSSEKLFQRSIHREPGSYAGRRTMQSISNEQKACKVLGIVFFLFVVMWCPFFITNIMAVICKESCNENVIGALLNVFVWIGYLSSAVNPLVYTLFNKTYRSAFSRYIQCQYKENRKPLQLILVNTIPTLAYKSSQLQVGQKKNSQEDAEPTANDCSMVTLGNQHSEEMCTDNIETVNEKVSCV
Of the large screens only hits and unclear results are named; the others gave an inactive call. An excerpt weighted towards active compounds, which were near 4.4% of everything screened.

COc1ccc(/C=C(/C#N)C(=O)Nc2cccc([N+](=O)[O-])c2)cc1C(=O)O	none
CC(=O)c1cccc(NC(=O)c2ccc(Br)o2)c1	none
CCCn1nc(NC(=O)c2ccncc2)c2cc3ccccc3nc21	AHR activator 68.8
CN(C)/C=C1/Oc2c(ccc3ccccc23)C1=O	AHR activator 65.8
Cc1c(C(=O)O)cccc1-c1ccc(/C=N/Nc2ccc(Br)cc2)o1	AHR activator 134.2
CCOC(=O)c1cc(-c2ccc(/C=N\n3cnnc3)o2)ccc1Cl	MsrA inh 5.6
CC(=O)c1ccc(Nc2cc(C)nc3nc(C)nn23)cc1	none
COc1ccc(NC(=O)CC2Nc3cccc4cccc(c34)NC2=O)cc1 (centres undefined)	AHR activator 57
Oc1cccc(C(Nc2nccs2)c2ccc3cccnc3c2O)c1 (centres undefined)	AI-2 QS modul -85
Cc1ccc(C2c3c(n[nH]c3C(C)C)C(=O)N2c2ccccc2)cc1 (centres undefined)	none (no result: AHR activator, Tb MetRS inh, AI-2 QS modul, MsrA act, m5-HT2A agonist)
CCN(CC)CCn1c(=N)n(CC(=O)c2ccc(Br)s2)c2ccccc21	AHR activator 70
Cc1nn(C(C)C(=O)N2CCc3ccccc32)c(C)c1[N+](=O)[O-] (centres undefined)	AHR activator 63.0
COc1cc(OC)c2cc(C(=O)N/N=C/c3cccc(OC)c3O)[nH]c2c1	AHR activator 49
CCOC(=O)CC1(Cc2ccccc2)Oc2ccccc2O1	none (no result: AHR activator, Tb MetRS inh, AI-2 QS modul, MsrA act, m5-HT2A agonist)
COc1ccc(C(=O)Nc2ccc(C)cc2C(=O)c2ccccc2)cc1	none
COC(=O)c1ccc(N=Nc2c(C)[nH]n(-c3ccccc3)c2=O)cc1	AHR activator 78.2
CC(=O)c1ccc(N2CCN(CC(=O)Nc3ccccc3C(=O)NC3CC3)CC2)c(F)c1	none (no result: AI-2 QS modul)
C=CCn1c(O)c(N=NC(=O)CNC(=O)Cc2ccccc2)c2ccccc21	AHR activator 53.2
COC(=O)C1=C(C)N(Cc2ccccc2C(F)(F)F)C(=NCC2CC2)NC1c1ccc(F)cc1 (centres undefined)	none (no result: AHR activator, Tb MetRS inh, AI-2 QS modul, MsrA act, m5-HT2A agonist)
Clc1ccc(-c2nc(NCCN3CCOCC3)c3ccccc3n2)cc1	AHR activator 63.2
C=CCn1c(O)c(N=NC(=S)Nc2cccc(OC)c2)c2ccccc21	AHR activator 61.4
O=c1cc(Cc2ccccc2)[nH]c(=S)[nH]1	none
Cc1nc2ccc(F)cc2cc1C(=O)Nc1cccc(Cl)c1C	AHR activator 107
O=C(O)c1cccnc1Sc1ccc(Cl)cc1	AI-2 QS modul inconclusive
CN(C)c1ncnc2c1ncn2C1CCCO1 (centres undefined)	none (no result: AHR activator, AI-2 QS modul)
CN1/C(=C\C(=O)Nc2ccc(Br)cc2)C(C)(C)c2ccccc21	none
O=C(Nc1nc2ccccc2[nH]1)c1ccc(OC(F)F)cc1	none (no result: AI-2 QS modul)
S=c1[nH]nc(C2CC2)n1Cc1ccccc1	none
O=C1CCC/C1=C/Nc1ccc2c(c1)OCO2	AHR activator 72.6
Cc1ccc(C(=O)N2CCN(c3ccc([N+](=O)[O-])cc3)CC2)o1	none
CC(=O)c1c(C)[nH]c(C(=O)Nc2cccnc2)c1C	AHR activator 57
Cc1ccc2c(c1)c(C1=c3ccccc3=NC1=O)c(O)n2C	AHR activator 66
CCOC(=O)C1(C)Oc2ccccc2C(c2ccc(OC)cc2)=C1C(=O)OC (centres undefined)	none (no result: AHR activator, AI-2 QS modul)
O=C(O)c1cccc(NS(=O)(=O)c2ccc(C3CCCCC3)cc2)c1	none (no result: MsrA inh)
Cc1ccc(C(=O)NC2(C(F)(F)F)N=C3SCCN3C2=O)cc1 (centres undefined)	none
Fc1ccccc1-c1csc(=Nc2cccnc2)n1CCCn1ccnc1	AHR activator 70
O=C(CCC(=O)Nc1ccc(F)cc1)N/N=C/c1c[nH]c2ccccc12	AHR activator 50
CC(=O)c1sc(NC(=O)CCc2ccccc2)nc1C	none (no result: AHR activator, AI-2 QS modul)
COc1ccccc1NC(=O)c1c(C)oc2c1CCCC2	AHR activator 60.3
Oc1c(C=NCc2ccccc2)sc2ccccc12	AI-2 QS modul -91.6
O=C(NC1CCCCC1)c1cc(S(=O)(=O)N2CCCCC2)ccc1N1CCOCC1	none (no result: AI-2 QS modul)
COc1ccccc1NC(=O)Nc1ccc2c(c1)CCC2	none
CCN(CC)CCC(O)(c1ccc2c(c1)OCO2)c1cc(OC)c(OC)c(OC)c1 (centres undefined)	none (no result: AHR activator, AI-2 QS modul)
CCC(C)CN1C(=O)CN(S(C)(=O)=O)CC1(C)C(=O)NCc1ccccc1 (centres undefined)	none (no result: AHR activator, AI-2 QS modul, MsrA act)
Cc1ccc(NC(=O)CSCC(=O)N(C)Cc2ccc(Cl)c(Cl)c2)cc1	none (no result: AI-2 QS modul)
Cc1nc2ccccn2c1C(=O)/C=C/c1cccc([N+](=O)[O-])c1	AHR activator 59.8
COc1ccc(C(=O)Nc2cc(OC)c(Cl)cc2Cl)cc1	AHR activator 49.6
O=C(Sc1n[nH]c(=O)[nH]c1=O)c1ccccc1	MsrA act 10 (no result: AHR activator, AI-2 QS modul)
O=[N+]([O-])c1ccc(N/N=C/c2ccc[nH]2)cc1	AHR activator 60.8 (no result: AI-2 QS modul)
N=c1n(CC(=O)c2ccc(Br)s2)c2ccccc2n1Cc1ccccc1	AHR activator 71
CCCCOc1ccccc1NC(=O)CC1Nc2ccccc2NC1=O (centres undefined)	none
COc1ccc(C(=O)COc2nc(C)cc(C)c2C#N)cc1	AHR activator 47.2
Cc1ccc(C(=O)Nc2cccnc2)cc1S(=O)(=O)N1CCCCCC1	AHR activator 77
CC(C)C[C@H]1CNC(=O)C(=O)N1C[C@@H]1CCCN1C[C@H](Cc1ccc(O)cc1)N1C[C@H](Cc2ccccc2)N(CC2CCCCCC2)C(=O)C1=O	none (no result: AHR activator, AI-2 QS modul)
O=C(Nc1ccc(Cl)c(-c2nc3ccccc3[nH]2)c1)c1cccnc1	AHR activator 51.8
CC(=O)Nc1cccc(Oc2nc(NC(C)C)nc3cc(-c4ccccc4)sc23)c1	none (no result: AHR activator, AI-2 QS modul)
COc1cccc(OC)c1-c1nn2c(-c3cc(-c4ccccc4)n[nH]3)nnc2s1	AHR activator 94
COc1cc(NC(=O)c2ccc(Br)cc2)c(OC)cc1NC(=O)c1ccccc1	AHR activator 63.3
O=C(C(=O)N1CCC(CNS(=O)(=O)c2ccc(F)cc2)CC1)c1cccs1	none (no result: AHR activator, Tb MetRS inh, AI-2 QS modul, MsrA act, m5-HT2A agonist)
COc1ccc(C(CNC(=O)C(C)Oc2ccc(Br)cc2)N2CCOCC2)cc1 (centres undefined)	AHR activator 49
CCOC(=O)CC1(O)CSc2nc(N)cc(=O)n21 (centres undefined)	none (no result: AHR activator, Tb MetRS inh, AI-2 QS modul, MsrA act, m5-HT2A agonist)
CCOc1ccccc1NC(=O)c1oc2ccccc2c1NC(=O)C1CC1	none
COc1ccc(Nc2nnc(-c3ccc(N4CCOCC4)c([N+](=O)[O-])c3)c3ccccc23)cc1	m5-HT2A agonist 30.9 (no result: AHR activator, AI-2 QS modul)
Cc1sc2ncnc(OCC(=O)N3CCN(S(=O)(=O)c4ccc(Cl)cc4)CC3)c2c1C	none
COC(=O)[C@]12C[C@H](CC(=O)N3CCC(c4ccccc4)CC3)C(=O)N(Cc3ccccc3)C1=C[C@H](C1CCCC1)O[C@@H]2C	none (no result: AHR activator, Tb MetRS inh, AI-2 QS modul, MsrA act, m5-HT2A agonist)
O=C(Nc1ccccc1-c1ccccc1)c1cccc([N+](=O)[O-])c1	AHR activator 56.0
COc1cc(-c2nc(-c3ccccc3)c(-c3cccs3)[nH]2)cc(OC)c1OC	AHR activator 70
Cc1c(C(=O)NCc2ccccn2)oc2ccccc12	AHR activator 59

Screens (PubChem BioAssay)
